High-throughput results as filed in PubChem.
Rev-RRE block: disrupts HIV-1 Rev binding to RRE RNA | P05866 | Rev peptide-RRE RNA binding, FRET | inhibition, % at 8 µM | 97,000 tested, 0.79% active | AID 704;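 active means inhibition above the screen-wide mean plus 3 SD, cut at about 35% in these data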;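 further: 0% = median DMSO wells and 100% = median Neomycin B control wells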
Target sequence (P05866 whole entry, looked up): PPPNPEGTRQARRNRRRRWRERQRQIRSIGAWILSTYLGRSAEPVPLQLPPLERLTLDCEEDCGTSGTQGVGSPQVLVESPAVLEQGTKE
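Assay system: labelled RRE RNA duplex and labelled Rev peptide / Medium: HEPES pH 7.5 salt buffer with EDTA / Reagent: labelled Rev peptide / Schedule: 5 + 15 min at 25 °C / Signal: FRET, excitation 480 nm, emission 540 nm donor and 671 nm acceptor / Benchmarks: DMSO and neomycin B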
IL1B NFkB inh: blocks IL-1B driven NFkB nuclear translocation in HUVEC cells | inhibition, % at 2 µM | 94,000 tested, 0.43% active | HUVEC IL-1B NFkB p65 nuclear translocation imaging;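 active means inhibition above about 30% together with a positive call from visual inspection of the well image, limit read from the data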;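 further: nuclear over cytoplasmic p65 intensity ratio measured by imaging; 0% = IL-1B stimulated DMSO wells and 100% = unstimulated DMSO wells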
HUVEC tox IL1B: HUVEC cytotoxicity counter-screen, IL-1B stimulated; HUVEC cell count loss, Hoechst imaging; cell count reduction, % at 2 µM; 94,000 tested, 0.41% active;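 active means cell count reduction more than 3 SD above the screen-wide mean, cut at about 70% in these data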;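 further: normalized per plate to untreated control cells as the no-loss baseline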
IL1B NFkB pot: enhances IL-1B driven NFkB nuclear translocation; activation, % at 2 µM; 94,000 tested, 0.3% active; AID 819; HUVEC IL-1B NFkB p65 nuclear translocation imaging;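 active means activation above 40%, about the mean plus 3 SD, also judged a hit on visual image review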;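 further: percent activation is computed from the nuclear over cytoplasmic p65 intensity ratio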
Measles CPE: protection of cells from measles virus. Measles virus-infected cells, CPE protection, absorbance. protection (pct of control), % at 4 µM. 140,000 tested, 1.5% active. AID 841; in the data active means protection mostly above about 24%, no sharp cut-off; inactive means mostly below about 26%
FAK blocker: inhibitors of human focal adhesion kinase | AID 727 | inhibition, %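 (tested at 7 µM)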 | 97,000 tested, 0.84% active | Q05397 | biochemical FAK kinase activity assay; in the data active means inhibition above about 19%;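 further: 0% = DMSO and 100% = reference compound high control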
* hit, by the source's call; · = not tested or not shown; [ ] = remark or other dose. In the library only some 3.3% were active in any assay of this set; here they are far more common.

SMILES | Rev-RRE block | IL1B NFkB inh | HUVEC tox IL1B | IL1B NFkB pot | Measles CPE | FAK blocker
Cn1c(=O)oc2cc(S(=O)(=O)NCC3CCCO3)ccc21 (stereo not given) | 53.2* | -1.5 | -0.6 | 1.4 | · | 0.2
C=Cn1cc[n+](CC(=O)C(C)(C)C)c1 | · | · | · | · | 4.8 | ·
COCCSc1ccccc1C(=O)N1CCN(Cc2ccc3c(c2)OCO3)CC1 | 1.4 | 4.3 | 32.1 | -4.3 | 50.8* | -1.8
Cc1ccc(C)c(/C(O)=C2/C(=O)C(=O)N(CCN3CCOCC3)C2c2ccc(C)o2)c1 (stereo not given) | 6.4 | -107.4 | -6.5 | 107.4* | 11.1 | -4.8
CC1(C)CC(NC(=O)C(Cl)(Cl)Cl)CC(C)(C)N1 | · | · | · | · | 2.8 | ·
CCC(=O)N/N=C/c1ccc(OS(=O)(=O)c2ccccc2)cc1 | · | · | · | · | 17.6* | ·
COc1cc(NC(=O)Cc2ccccc2)ccc1NC(=O)c1ccco1 | 6.5 | -3.0 | 11.0 | 3.0 | 64.2* | 1.9
COc1ccc(CN=Cc2[nH]c3ccc(Br)c(Cl)c3c2O)cc1 | 125.2*[fluorescence artefact?] | 2.4 | 4.5 | -2.4 | 19.9 | 13.9
CCC1(C)CC(=O)N(c2ccc(C(=O)O)c(O)c2)C1=O (stereo not given) | 6.6 | 1.4 | -72.0 | -1.4 | 35.7* | -0.2
Cn1cccc1/C=C1\SC(=S)N(NC(=O)c2ccccc2)C1=O | · | · | · | · | 27.0* | ·
Cc1cc(C(=O)COC(=O)c2ccc(CO)cc2)c(C)n1CC1COc2ccccc2O1 (stereo not given) | · | · | · | · | 18.5 | ·
Nc1[nH]c(=O)ncc1F | · | · | · | · | 21.7 | ·
COc1ccc(N(CC(=O)Nc2cccc(N(C)S(C)(=O)=O)c2)S(C)(=O)=O)cc1OC | 2.6 | -11.4 | -11.8 | 11.4 | 42.6* | 0.7
CC(C)(C)C(=O)NC(=S)N1CCCC1 | · | · | · | · | 8.0 | ·
Cc1cccc2c(=O)cc(C)n(Cc3ccccc3)c12 | · | · | · | · | 35.9* | ·
Cc1c(O)c(CN2CCCC2)cc2c3c(c(=O)oc12)CCC3 | 3.5 | -14.0 | 34.5 | 14.0 | 12.6 | 2.9
Cc1cc(NC(=O)COC(=O)COc2cccc3c2OC(C)(C)C3)no1 | 2.4 | -7.3 | 5.6 | 7.3 | · | -3.8
CC(=O)N1CCc2cc(C(=O)CN3CCC(C)CC3)ccc21 | 4.5 | · | · | · | 35.4* | -0.1
N#CCSCC(=O)Nc1ccc(Br)cc1 | 1.1 | -13.2 | 0.0 | 13.2 | 73.2* | 0.3
COc1ccc(Br)cc1C(=O)Nc1cccc(-c2nnc(-c3ccco3)o2)c1 | -6.4 | -10.6 | -11.8 | 10.6 | · | 65.9*
CC1CN(C(=O)c2scc3c2OCCO3)CC(C)O1 (stereo not given) | 2.9 | 80.3* | 93.2* | -80.3 | 6.8 | -0.5
CN(C)CCCC(=O)c1ccc2c(c1)OCO2 | 9.0 | 7.6 | 17.0 | -7.6 | 35.3* | -1.9
Cc1ccn2cc(CNS(=O)(=O)c3ccc(Cl)s3)nc2c1 | 6.4 | 4.4 | -11.1 | -4.4 | 29.4* | 2.5
Cc1ccc(C)c(N(CC(N)=O)S(C)(=O)=O)c1 | 5.2 | 4.5 | -1.0 | -4.5 | 49.6* | -2.4
O=C(N/N=C/c1cccs1)c1n[nH]c2c1CCC2 | · | · | · | · | 8.9 | ·
SMILES | Rev-RRE block | IL1B NFkB inh | HUVEC tox IL1B | IL1B NFkB pot | Measles CPE | FAK blocker
Cc1cc(C(=O)Cn2nc(C(=O)O)c3ccccc3c2=O)c(C)n1-c1ccc(F)cc1 | · | · | · | · | 30.4 | ·
Cc1ccc2cc(CCNC(=O)Cc3cccs3)c(=O)[nH]c2c1 | · | · | · | · | 8.2 | ·
NC(=O)CCCc1nc(-c2ccccc2Cl)no1 | 6.3 | 13.7 | -16.4 | -13.7 | 9.8 | -4.2
COc1ccc(NC(=S)N(CCN(C)C)C(C)c2ccco2)cc1Cl (stereo not given) | · | · | · | · | 1.6 | ·
Cc1c(CN(C)C)c2c(n1C)C(=O)c1ccc(Br)cc1-2 | -0.8 | -5.1 | -18.2 | 5.1 | 3.0 | -5.3
CCn1cc(C(=O)OCc2ccc(F)cc2)c(=O)c2ccc(C)nc21 | 2.3 | 5.7 | 86.3* | -5.7 | 5.5 | 3.4
O=C(CC(NC(=O)c1ccccc1Cl)c1ccccc1)NCCc1ccc(Cl)cc1 (stereo not given) | · | · | · | · | 40.5* | ·
O=C(CCNS(=O)(=O)c1cccs1)N1CCc2ccccc2C1 | 4.4 | 98.9* | -3.5 | -98.9 | 1.1 | 1.2
COc1cc(CNc2ccc(O)cc2)cc(Br)c1OCc1ccccc1F | · | · | · | · | 4.6 | ·
O=C(Nc1ccc(C#Cc2ccccc2)cc1)C1CC1 | 4.7 | 1.6 | -6.9 | -1.6 | 58.2* | 2.0
O=C(Cn1c2ccccc2c(=O)c2ccccc21)N/N=C/c1ccc(N2CCCC2)c([N+](=O)[O-])c1 | · | · | · | · | 0.1 | ·
COc1ccc(N2CCN(C(CNC(=O)c3ccco3)c3cccnc3)CC2)cc1 (stereo not given) | -0.8 | -40.4 | -12.4 | 40.4* | 11.3 | 4.3
COc1ccccc1OCc1nc(Cc2ccc(Cl)cc2)no1 | 17.1 | -41.6 | 3.0 | 41.6* | 9.0 | 6.5
O=C(c1ccco1)N1CCN(C(=O)c2cc(-c3ccccn3)nc3ccccc23)CC1 | 12.9 | 12.3 | -30.5 | -12.3 | 3.9 | -3.4
COC(=O)Nc1ccc(S(=O)(=O)N2CCCC(C(=O)NC3CCS(=O)(=O)C3)C2)cc1 (stereo not given) | · | · | · | · | 8.2 | ·
COc1ccc(C(=O)N/C(=C\c2cn(C)c3ccccc23)C(=O)OCC(C)C)cc1 | · | · | · | · | 9.0 | ·
COc1ccccc1NS(=O)(=O)c1cc(NC(=O)CNC(=O)c2ccc(C)s2)ccc1Cl | · | · | · | · | 10.8 | ·
O=C(NC1(C(F)(F)F)NC(=O)N(c2ccc(F)cc2)C1=O)c1cccs1 (stereo not given) | · | · | · | · | 20.1 | ·
CCc1ncc(C(O)c2cccc(OC)c2OC)n1C (stereo not given) | 1.7 | 99.0* | 89.7* | -99.0 | 5.1 | 3.3
Cc1ccccc1/C(N)=N/OC(=O)c1cccs1 | · | · | · | · | 12.3 | ·
Cc1ccc(NC(=O)c2ccc(OC(=O)COc3cccc(Cl)c3)cc2)cc1 | · | · | · | · | 8.4 | ·
CCOC(=O)c1sc(NC(=O)CSc2n[nH]c(-c3ccccc3)n2)c(C#N)c1C | · | · | · | · | 10.9 | ·
Cc1ccccc1C(=O)N/N=C/c1ccc([N+](=O)[O-])s1 | 10.8 | -11.5 | -7.6 | 11.5 | 43.6* | 2.3
Cc1cc(Cl)ccc1NC(=O)CCCN1C(=O)CCC1=O | 10.3 | 43.1* | -4.3 | -43.1 | 7.6 | 0.5
O=C(Cc1c(F)cccc1Cl)NCCCn1ccnc1 | 2.6 | -10.8 | -37.1 | 10.8 | 44.8* | -0.8
SMILES | Rev-RRE block | IL1B NFkB inh | HUVEC tox IL1B | IL1B NFkB pot | Measles CPE | FAK blocker
CCCCn1c(SCC(=O)Nc2ccc(OC)cc2)nc2ccc(N3CCOCC3)cc2c1=O | -6.8 | -9.2 | -4.3 | 9.2 | 53.2* | 0.6
CCN(C(=O)CN1CCOCC1)C1(C)C(=O)c2ccccc2C1=O | · | · | · | · | 8.4 | ·
COc1cc(S(=O)(=O)NCc2ccccn2)c(OC)cc1Cl | 3.2 | -9.1 | -4.2 | 9.1 | 11.9 | -0.4
Cc1cccc(Sc2ccc([N+](=O)[O-])cc2[N+](=O)[O-])n1 | · | · | · | · | 38.7* | ·
CC(C)c1nnc(SCC(=O)N2CCc3ccccc32)n1C | -2.7 | -8.9 | -24.2 | 8.9 | 28.7* | 0.7
CC1=CCC(/C=N\Nc2nnc3c(n2)[nH]c2ccccc23)CC1 (stereo not given) | · | · | · | · | 13.8 | ·
CC1CCCC(C)N1C(=O)c1cccc2c1-c1ccccc1/C2=N/O (stereo not given) | 11.3 | 8.7 | 4.3 | -8.7 | 4.4 | 14.1
